# According to ChEMBL document CHEMBL1125319, “Synthesis and hypoglycemic activity of substituted 8-(1-piperazinyl)imidazo[1,2-a]pyrazines” (J Med Chem, 1992):
# Activity calls are given as the source filed them. No cut-off for these calls is given here.
# What was measured:
# [1] = biological target: T1, Alpha-2A adrenergic receptor (Bos taurus, UniProt Q28838); assay: Binding affinity at Alpha-2 adrenergic receptor in calf cerebral cortex homogenates by [3H]clonidine displacement.; type: tissue-based
# T1 sequence (Q28838 whole entry): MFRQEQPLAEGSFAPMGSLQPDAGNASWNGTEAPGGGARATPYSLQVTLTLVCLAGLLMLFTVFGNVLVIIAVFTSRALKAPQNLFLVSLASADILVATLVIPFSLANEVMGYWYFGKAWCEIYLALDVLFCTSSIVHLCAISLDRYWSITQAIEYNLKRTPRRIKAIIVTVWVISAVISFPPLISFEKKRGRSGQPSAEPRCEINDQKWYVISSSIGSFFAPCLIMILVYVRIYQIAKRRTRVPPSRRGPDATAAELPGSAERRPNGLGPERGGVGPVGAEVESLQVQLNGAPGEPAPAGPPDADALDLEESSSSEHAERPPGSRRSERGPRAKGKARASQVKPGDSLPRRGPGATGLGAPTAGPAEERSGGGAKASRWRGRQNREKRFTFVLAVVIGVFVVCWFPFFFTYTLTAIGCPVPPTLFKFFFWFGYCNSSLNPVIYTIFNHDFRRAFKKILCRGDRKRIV
# [2] = tested on: Mus musculus; assay: Ability to lower blood glucose in insulin-resistant hyperglycemic ob/ob mice after 30 mg/kg p.o. administration.; type: functional; conditions: route oral
# [3] = Hypoglycemic potency relative to MTP-1403; type: functional
# Summary of the method: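 ob/ob insulin-resistant hyperglycemic mice on lab chow with free water. Graded oral doses given to groups of 5 mice; glucose load 2 g/kg sc 30 min after dosing, orbital sinus bleed 30 min after the load. Blood glucose compared with a reference standard by parallel-line bioassay, giving potency relative to the standard.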
# [4] = biological target: T2, Beta-1 adrenergic receptor (Cavia porcellus, UniProt B0FL73)
# [5] = biological target: T3, Alpha-1A adrenergic receptor (Bos taurus) (UniProt P18130); assay: Inhibition of binding of [3H]prazosin to Alpha-1 adrenergic receptor in calf cerebral cortex homogenates at 10000 nM; type: tissue-based
# T3 sequence (whole entry): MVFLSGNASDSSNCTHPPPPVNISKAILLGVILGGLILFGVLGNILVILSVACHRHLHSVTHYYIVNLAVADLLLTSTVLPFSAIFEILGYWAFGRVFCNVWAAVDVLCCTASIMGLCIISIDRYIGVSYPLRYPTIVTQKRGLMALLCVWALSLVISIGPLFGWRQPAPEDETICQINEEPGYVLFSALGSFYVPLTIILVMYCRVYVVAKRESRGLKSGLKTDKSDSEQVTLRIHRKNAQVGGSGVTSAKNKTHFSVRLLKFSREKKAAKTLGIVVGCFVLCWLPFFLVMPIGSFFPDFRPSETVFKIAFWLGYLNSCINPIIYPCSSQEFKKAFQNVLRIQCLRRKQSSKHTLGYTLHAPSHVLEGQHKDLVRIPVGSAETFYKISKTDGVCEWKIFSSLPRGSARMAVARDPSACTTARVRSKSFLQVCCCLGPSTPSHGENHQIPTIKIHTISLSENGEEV
# [6] = Binding affinity against Alpha-1 adrenergic receptor of calf cerebral cortex homogenates using [3H]prazosin; type: tissue-based, Bos taurus
# [7] = biological target: Beta-2 adrenergic receptor (Cavia porcellus, UniProt Q8K4Z4)
# [8] = biological target: T2, Beta-1 adrenergic receptor; assay: Binding affinity against Beta-1 adrenergic receptor was measured using [125I]CYP as radioligand; NB= not bound
# [9] = tested on: Mus musculus; assay: Compound was evaluated for its ability to lower blood glucose in insulin-resistant hyperglycemic ob/ob mice after peroral administration of 30 mg/kg single dose; NA= not active; type: functional, organism-based; parameters: dose 30 mg/kg; conditions: at 30 mg/kg
# [10] = biological target: T4, Alpha-1A adrenergic receptor (Bos taurus, UniProt P18130); assay: Binding affinity against alpha-1 adrenergic receptor was determined in calf cerebral cortex homogenates using [3H]prazosin as radioligand; type: tissue-based
# T4 sequence (P18130 whole entry): T3 sequence (whole entry)
# T2 sequence (B0FL73 whole entry): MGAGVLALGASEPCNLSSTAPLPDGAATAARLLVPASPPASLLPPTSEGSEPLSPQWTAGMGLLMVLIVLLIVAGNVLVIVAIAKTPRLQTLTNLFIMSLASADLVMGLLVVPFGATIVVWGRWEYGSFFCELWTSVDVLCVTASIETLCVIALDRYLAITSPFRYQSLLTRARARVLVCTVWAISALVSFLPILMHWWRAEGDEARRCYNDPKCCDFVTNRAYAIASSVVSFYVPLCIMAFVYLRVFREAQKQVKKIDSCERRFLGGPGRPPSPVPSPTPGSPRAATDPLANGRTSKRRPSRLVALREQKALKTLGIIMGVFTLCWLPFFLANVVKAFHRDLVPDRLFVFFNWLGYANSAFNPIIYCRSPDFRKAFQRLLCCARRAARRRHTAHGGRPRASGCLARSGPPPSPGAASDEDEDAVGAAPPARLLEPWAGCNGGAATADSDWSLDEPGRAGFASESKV
# Sequence of Beta-2 adrenergic receptor (Q8K4Z4 whole entry): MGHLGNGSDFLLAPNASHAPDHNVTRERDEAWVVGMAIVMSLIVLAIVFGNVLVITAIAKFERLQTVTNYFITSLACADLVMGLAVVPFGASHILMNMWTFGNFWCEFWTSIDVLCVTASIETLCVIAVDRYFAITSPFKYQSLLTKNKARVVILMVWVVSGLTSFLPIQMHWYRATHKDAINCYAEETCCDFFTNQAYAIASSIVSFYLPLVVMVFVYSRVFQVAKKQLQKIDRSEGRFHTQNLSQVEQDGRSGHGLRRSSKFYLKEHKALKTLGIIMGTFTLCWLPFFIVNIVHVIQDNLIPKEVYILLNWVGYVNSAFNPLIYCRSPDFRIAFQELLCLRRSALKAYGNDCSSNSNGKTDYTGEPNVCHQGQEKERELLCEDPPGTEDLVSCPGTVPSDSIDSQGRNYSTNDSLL
structure (smiles),measurement,setting,value
Cc1cn2ccnc(N3CCNCC3)c2n1.Cl,Ki,[1],51 nM
same,"Blood glucose, percent of control",[2],28%
same,Relative potency,[3],32
same,Ki,[4],310 nM
CN1CCN(c2nccn3c(Br)cnc23)CC1,inhibition,[5],4%
same,Ki,[1],1350 nM
same,"Blood glucose, percent of control",[2],98%
same,Ki,[4],6300 nM
c1cn2ccnc2c(N2CCNCC2)n1,Ki,[6],3100 nM
same,Relative potency,[3],76
same,Ki,[7],1700 nM
same,Ki,[4],400 nM
Cc1cnc(N2CCNCC2)c2ncc(C)n12.Cl,Ki,[1],340 nM
same,"Blood glucose, percent of control",[2],72%
same,Ki,[4],400 nM
Brc1cnc(N2CCNCC2)c2nccn12,Ki,[1],182 nM
same,Ki,[6],1490 nM
same,"Blood glucose, percent of control",[2],87%
same,Ki,[7],520 nM
same,Ki,[4],170 nM
Cl.FCCc1cnc2c(N3CCNCC3)nccn12,"Blood glucose, percent of control",[2],56%
same,Relative potency,[3],8
CC1CN=C2C(N3CCNCC3)=NC=CN21.O=C(O)C/C=C\CC(=O)O (stereo not given),inhibition,[5],12%
same,Ki,[1],1600 nM
same,"Blood glucose, percent of control",[2],88%
CCCc1cnc2c(N3CCNCC3)nccn12.Cl,Ki,[1],480 nM
same,Ki,[6],2650 nM
same,"Blood glucose, percent of control",[2],59%
same,Relative potency,[3],4
same,Ki,[7],1390 nM
same,Ki,[4],7790 nM
Cc1cn2ccnc2c(N2CCNCC2)n1.Cl,Ki,[1],190 nM
same,Ki,[6],500 nM
same,"Blood glucose, percent of control",[2],61%
same,Ki,[7],280 nM
same,Ki,[4],220 nM
Cc1cn2c(C)cnc2c(N2CCNCC2)n1.Cl,Ki,[1],620 nM
same,Ki,[6],300 nM
same,"Blood glucose, percent of control",[2],47%
same,Relative potency,[3],6
same,Ki,[7],250 nM
same,Ki,[4],150 nM
CN1CCN(c2nccn3ccnc23)CC1,Ki,[1],1020 nM
same,Ki,[8],Not Active
same,"Blood glucose, percent of control",[2],62%
same,Relative potency,[3],19
CN1CCN(c2ncc(Br)n3ccnc23)CC1,inhibition,[5],22%
same,Ki,[1],270 nM
same,"Blood glucose, percent of control",[2],100%
same,Ki,[4],500 nM
CCc1cnc2c(N3CCNCC3)nccn12.Cl,inhibition,[5],30%
same,Ki,[1],530 nM
same,"Blood glucose, percent of control",[2],54%
same,Relative potency,[3],4
same,Ki,[7],3240 nM
same,Ki,[4],5000 nM
Brc1cnc(N2CCNCC2)c2ncc(Br)n12,Ki,[1],11900 nM
same,Control,[9],inactive
same,Ki,[4],630 nM
CC(C)c1cnc2c(N3CCNCC3)nccn12.Cl,Ki,[1],370 nM
same,Ki,[6],5430 nM
same,"Blood glucose, percent of control",[2],60%
same,Relative potency,[3],3
same,Ki,[7],2010 nM
same,Ki,[4],2990 nM
Cc1cnc2c(N3CCNCC3)nccn12.Cl,Ki,[1],240 nM
same,Ki,[6],1800 nM
same,"Blood glucose, percent of control",[2],32%
same,Relative potency,[3],11
same,Ki,[7],2300 nM
same,Ki,[4],2400 nM
Cc1cnc(N2CCNCC2)c2nccn12.Cl,Ki,[1],140 nM
same,Ki,[6],2600 nM
same,"Blood glucose, percent of control",[2],52%
same,Relative potency,[3],17
same,Ki,[7],820 nM
same,Ki,[4],360 nM
C1=CN2CCN=C2C(N2CCNCC2)=N1.O=C(O)C/C=C\CC(=O)O,inhibition,[5],15%
same,Ki,[1],870 nM
same,"Blood glucose, percent of control",[2],71%
Cl.Clc1cnc2c(N3CCNCC3)nccn12,Ki,[6],2780 nM
same,"Blood glucose, percent of control",[2],66%
Cc1cnc(N2CCN(C)CC2)c2nccn12,inhibition,[5],45%
same,Ki,[1],81 nM
same,"Blood glucose, percent of control",[2],51%
same,Relative potency,[3],6
same,Ki,[4],2800 nM
Cl.Cl.Clc1cn2ccnc2c(N2CCNCC2)n1,Ki,[10],250 nM
same,"Blood glucose, percent of control",[2],36%
same,Relative potency,[3],> 5
